Experimental data taken from ChEMBL document CHEMBL1134108, “Expedited discovery of second generation NK-1 antagonists: identification of a nonbasic aryloxy substituent” (Bioorg Med Chem Lett, 2001).

Tests used:
Substance-P receptor [1] = target: T1, Substance-P receptor (Homo sapiens, UniProt P25103); experiment: In vitro inhibition of binding of [125I]Bolton-Hunter SP to Tachykinin receptor 1 in human IM-9 cell line; assay type: cell-based
Substance-P receptor [2] = target: T1, Substance-P receptor; experiment: In vitro inhibition of binding of [125I]Bolton-Hunter SP to Tachykinin receptor 1 in human IM-9 cell line at a concentration of 10 nM; assay type: cell-based
Outline: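 Single-point screen at 10 nM test compound, run in triplicate, measuring displacement of [125I]Bolton-Hunter SP binding on human IM-9 cells expressing NK-1 receptors.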

Canis familiaris = species: Canis familiaris; experiment: In vitro microsome stability tested in dog liver expressed as percent remaining […]; assay type: functional; conditions: Canis lupus familiaris
[3] = Bioavailability in dog; assay type: ADME, organism-based, Canis lupus familiaris; conditions: in vivo

T1 sequence (P25103 whole entry): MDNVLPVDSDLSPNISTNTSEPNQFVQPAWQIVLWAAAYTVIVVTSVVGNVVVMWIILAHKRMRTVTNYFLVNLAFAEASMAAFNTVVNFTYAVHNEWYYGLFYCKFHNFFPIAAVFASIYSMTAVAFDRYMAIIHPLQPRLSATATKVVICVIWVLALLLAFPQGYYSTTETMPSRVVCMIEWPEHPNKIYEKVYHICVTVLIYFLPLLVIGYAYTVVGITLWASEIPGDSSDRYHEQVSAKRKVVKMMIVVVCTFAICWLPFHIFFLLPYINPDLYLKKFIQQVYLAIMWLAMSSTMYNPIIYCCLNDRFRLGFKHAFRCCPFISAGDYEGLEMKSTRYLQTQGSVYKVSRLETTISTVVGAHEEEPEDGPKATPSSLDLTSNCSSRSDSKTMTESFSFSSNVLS

Structure (SMILES)	IC50 (Substance-P receptor [1])	inhibition (Substance-P receptor [2])	Remaining (Canis familiaris)	bioavailability [3]
COc1ccc(OCC(=O)NC(Cc2c[nH]c3ccccc23)CN(Cc2ccccc2OC)C(C)=O)cc1 (configuration not stated)	10.2 nM	52%		
COc1ccccc1CN(CC(Cc1c[nH]c2ccccc12)NC(=O)c1ccccc1)C(C)=O (configuration not stated)		0%		
COc1ccccc1CN(CC(Cc1c[nH]c2ccccc12)NC(=O)CSc1ccccn1)C(C)=O (configuration not stated)	10.8 nM	41%		
COc1ccc(C(=O)CCC(=O)NC(Cc2c[nH]c3ccccc23)CN(Cc2ccccc2OC)C(C)=O)cc1 (configuration not stated)	3.3 nM	63%		
COc1ccccc1CN(C[C@@H](Cc1c[nH]c2ccccc12)NC(=O)COc1ccc(-c2csnn2)cc1)C(C)=O	0.98 nM		67%	47%
COc1ccccc1CN(CC(Cc1c[nH]c2ccccc12)NC(=O)Cc1ccccc1)C(C)=O (configuration not stated)		18%		
COc1ccccc1CN(C[C@@H](Cc1c[nH]c2ccccc12)NC(=O)COc1ccc(-n2ccnc2)cc1)C(C)=O	0.48 nM		87%	14%
COc1ccc(CC(=O)NC(Cc2c[nH]c3ccccc23)CN(Cc2ccccc2OC)C(C)=O)cc1 (configuration not stated)	9.7 nM	81%		
COc1ccccc1CN(CC(Cc1c[nH]c2ccccc12)NC(=O)CCC(=O)c1ccc(Cl)cc1)C(C)=O (configuration not stated)		49%		
COc1cccc(CC(=O)NC(Cc2c[nH]c3ccccc23)CN(Cc2ccccc2OC)C(C)=O)c1 (configuration not stated)		22%		
COc1ccccc1CN(C[C@@H](Cc1c[nH]c2ccccc12)NC(=O)COc1ccc(CO)cc1)C(C)=O	0.43 nM		28%	17%
COc1ccccc1CN(C[C@@H](Cc1c[nH]c2ccccc12)NC(=O)CN1CCC(N2CCCCC2)CC1)C(C)=O [LANEPITANT]				9%
COc1ccccc1CN(CC(Cc1c[nH]c2ccccc12)NC(=O)CCC(=O)c1ccc(F)cc1)C(C)=O (configuration not stated)	6 nM	66%		
COc1ccccc1CN(CC(Cc1c[nH]c2ccccc12)NC(=O)c1ccccc1Cl)C(C)=O (configuration not stated)		0%		
COc1ccc(C(=O)NC(Cc2c[nH]c3ccccc23)CN(Cc2ccccc2OC)C(C)=O)cc1 (configuration not stated)		13%		
COc1ccccc1CN(CC(Cc1c[nH]c2ccccc12)NC(=O)Cc1ccccc1Cl)C(C)=O (configuration not stated)		30%		
COc1ccccc1CN(CC(Cc1c[nH]c2ccccc12)NC(=O)COc1ccccc1OC)C(C)=O (configuration not stated)	24 nM	42%		
COc1ccccc1CN(CC(Cc1c[nH]c2ccccc12)NC(=O)COc1ccc(C(C)=O)cc1)C(C)=O (configuration not stated)	3.5 nM	68%		
COc1ccccc1CN(CC(Cc1c[nH]c2ccccc12)NC(=O)Cc1ccc(O)cc1)C(C)=O (configuration not stated)		25%		
COc1ccccc1CN(CC(Cc1c[nH]c2ccccc12)NC(=O)COc1ccc(CO)cc1)C(C)=O (configuration not stated)	0.82 nM	87%		
COc1ccccc1CN(CC(Cc1c[nH]c2ccccc12)NC(=O)COc1ccc(Cl)cc1)C(C)=O (configuration not stated)		19%		
COc1ccccc1CN(CC(Cc1c[nH]c2ccccc12)NC(=O)Cc1ccc2c(c1)OCCO2)C(C)=O (configuration not stated)	8.3 nM	46%		
CC(=O)N(Cc1ccccc1Cl)C[C@@H](Cc1c[nH]c2ccccc12)NC(=O)COc1ccc(-n2ccnc2)cc1			96%	36%
COc1cccc(OCC(=O)NC(Cc2c[nH]c3ccccc23)CN(Cc2ccccc2OC)C(C)=O)c1 (configuration not stated)		3%		
COc1ccccc1CC(=O)NC(Cc1c[nH]c2ccccc12)CN(Cc1ccccc1OC)C(C)=O (configuration not stated)		23%		
COc1ccccc1CN(CC(Cc1c[nH]c2ccccc12)NC(=O)COc1ccc(O)cc1)C(C)=O (configuration not stated)	3.2 nM	59%		
COc1ccccc1CN(CC(Cc1c[nH]c2ccccc12)NC(=O)CCc1ccccc1)C(C)=O (configuration not stated)		20%		
COc1ccccc1CN(C[C@@H](Cc1c[nH]c2ccccc12)NC(=O)CCC(=O)c1ccccc1)C(C)=O	34 nM	20%		
CCOCC(=O)NC(Cc1c[nH]c2ccccc12)CN(Cc1ccccc1OC)C(C)=O (configuration not stated)		4%		
